# Test results taken from article PMC10141526 (The Journal of Biological Chemistry, 2023).
# What was measured:
# CD40 = test: Flow cytometry, surface expression of CD40 after Mn2+ activation; assay type: cell-based, mouse (NOD, BALB/c)
# Procedure, shortened: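 Flow cytometry on unfractionated PBMC from NOD and BALB/c mice ± Mn2+ activation, stained for CD4, CD40, CD18, CD11a and CD11b with isotype controls (1 to 3 × 10^5 cells). CD40 assessed in CD4hi, CD4lo (Th40) and CD4-negative subsets of the lymphocyte gate, read as overall mean fluorescence intensity. Two-tailed t test.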
# CD18 [1] = test: Flow cytometry, surface expression of CD18 after Mn2+ activation; assay type: cell-based, mouse (NOD, BALB/c)
# Procedure, shortened: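 Density-medium-purified PBMC from NOD and BALB/c mice, unactivated or Mn2+-activated, stained for CD4, CD40, CD18, CD11a and CD11b against isotype controls; 1 to 3 × 10^5 cells per stain. Lymphocytes gated as CD4hi, CD4lo (Th40) or CD4-negative, then CD18hi and CD18lo populations scored. One-way ANOVA with Tukey's multiple comparisons test.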
# CD11a [2] = test: Flow cytometry, surface expression of CD11a after Mn2+ activation; assay type: cell-based, mouse (NOD, BALB/c)
# Procedure, shortened: (§1)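 NOD and BALB/c PBMC, isolated over density medium and used without further purification, were stained with or without Mn2+ activation for CD4, CD40, CD18, CD11a and CD11b, with isotype controls (1 to 3 × 10^5 cells per stain). Flow cytometry, lymphocyte gate split into CD4hi (conventional CD4), CD4lo (Th40) and CD4-negative cells. CD11a or CD11b surface expression compared ± Mn2+.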
# CD11b [3] = test: Flow cytometry, surface expression of CD11b after Mn2+ activation; assay type: cell-based, mouse (NOD, BALB/c)
# Procedure, shortened: as §1
# CD69 = test: Flow cytometry, surface expression of CD69 after Mn2+ activation; assay type: cell-based, mouse (NOD, BALB/c); conditions: PBMC and spleen, Mn2+ 30 min
# CD154 = test: Flow cytometry, surface expression of CD154 after Mn2+ activation; assay type: cell-based, mouse (NOD, BALB/c); conditions: PBMC and spleen, Mn2+ 30 min
# CD25 = test: Flow cytometry, surface expression of CD25 after Mn2+ activation; assay type: cell-based, mouse (NOD, BALB/c); conditions: PBMC and spleen, Mn2+ 30 min
# [4] = molecular target: FITC-conjugated mouse KGYY15 (mouse); test: flow cytometry on cells
# CD11a [5] = test: Control immunoprecipitation; assay type: binding, mouse (NOD); conditions: NOD cell lysates; OVA-pep IP, control for KGYY15
# CD11b [6] = test: Control immunoprecipitation; assay type: binding, mouse (NOD); conditions: NOD cell lysates; OVA-pep IP, control for KGYY15
# CD18 [7] = test: Control immunoprecipitation; assay type: binding, mouse (NOD); conditions: NOD cell lysates; OVA-pep IP, control for KGYY15
# integrin αIIbβ3 = conditions: cited from earlier work
# [8] = system: integrin α5β1 (CD49e/CD29); conditions: cited from earlier work
# [9] = system: integrin αMβ2 (CD11b/CD18); conditions: cited from earlier work
# [10] = PBMC conventional CD4 T cells, both strains
# [11] = PBMC, BALB/c Th40, NOD Th40 and CD4-negative cells
# [12] = spleen cells, two mouse strains
# [13] = PBMC, any cell type, either strain
molecule,measurement,setting,value
"[Mn+2] [Mn^2+, manganese divalent ions]",surface expression of CD40,CD40; [10],did not change surface expression of CD40 or CD18
same,percentage of cells expressing CD40 on surface,"CD40; PBMC, NOD and BALB/c",did not increase the percentage of cells expressing CD40
same,intensity of CD40 surface expression,CD40; [11],significantly elevated
same,surface expression of CD40,CD40; [12],did not reveal any change
same,surface expression of CD18,CD18 [1]; [10],did not change surface expression of CD40 or CD18
same,CD18hi population,CD18 [1]; [11],decrease in the CD18^hi population
same,CD18lo population,CD18 [1]; [11],corresponding increase in the CD18^lo population
same,surface expression of CD18,CD18 [1]; [12],did not reveal any change
same,surface expression of CD11a,CD11a [2]; [13],no change
same,surface expression of CD11a,CD11a [2]; [12],did not reveal any change
same,surface expression of CD11b,CD11b [3]; [13],no change
same,surface expression of CD11b,CD11b [3]; [12],did not reveal any change
same,surface expression of CD69,CD69,None of the three molecules was affected
same,surface expression of CD154,CD154,None of the three molecules was affected
same,surface expression of CD25,CD25,None of the three molecules was affected
recombinant CD11a/CD18 (R&D Systems cat# 3868-AV-050) (from UniProt P20701 26-1090; P05107 23-700) (complex),percent reduction of KGYY15-FITC staining of NAMALWA cells,[4],29.4%
recombinant CD11b/CD18 (R&D Systems cat# 4047-AM-050) (from UniProt P11215 17-1104; P05107 23-700) (complex),percent reduction of KGYY15-FITC staining of NAMALWA cells,[4],22.7%
"OVA-peptide: unrelated peptide, the 17-amino-acid OVA (323–339) peptide, control for KGYY15 (KISQAVHAAHAEINEAG; UniProt P01012 323-339, looked up, fragment)",immunoprecipitation of CD11a (control),CD11a [5],"No CD11a, CD11b, or CD18 was immunoprecipitated"
same,immunoprecipitation of CD11b (control),CD11b [6],"No CD11a, CD11b, or CD18 was immunoprecipitated"
same,immunoprecipitation of CD18 (control),CD18 [7],"No CD11a, CD11b, or CD18 was immunoprecipitated"
"CD154: natural CD40-ligand, whole protein (protein, UniProt P27548 112-260, looked up) CD40 ligand, soluble form: MQRGDEDPQIAAHVVSEANSNAASVLQWAKKGYYTMKSNLVMLENGKQLTVKREGLYYVYTQVTFCSNREPSSQRPFIVGLWLKPSSGSERILLKAANTHSSSQLCEQQSVHLGGVFELQAGASVFVNVTEASQVIHRVGFSSFGLLKL",binding to integrin,integrin αIIbβ3,binds
same,binding to integrin,[8],binds
same,binding to integrin,[9],binds
